Reference: ChEMBL document CHEMBL1221219, “Selective blockade of 2-arachidonoylglycerol hydrolysis produces cannabinoid behavioral effects” (Nat Chem Biol, 2009)
The source made the active and inactive calls. The rule behind the calls is not given here.

Key:
[1] = target: T1, Monoacylglycerol lipase ABHD6 (Mus musculus) (UniProt Q8R2Y0); assay: Inhibition of ABHD6 in C57B1/6J mouse brain membrane after 30 mins by competitive activity-based protein profiling method; type: cell membranes
T1 sequence (whole entry): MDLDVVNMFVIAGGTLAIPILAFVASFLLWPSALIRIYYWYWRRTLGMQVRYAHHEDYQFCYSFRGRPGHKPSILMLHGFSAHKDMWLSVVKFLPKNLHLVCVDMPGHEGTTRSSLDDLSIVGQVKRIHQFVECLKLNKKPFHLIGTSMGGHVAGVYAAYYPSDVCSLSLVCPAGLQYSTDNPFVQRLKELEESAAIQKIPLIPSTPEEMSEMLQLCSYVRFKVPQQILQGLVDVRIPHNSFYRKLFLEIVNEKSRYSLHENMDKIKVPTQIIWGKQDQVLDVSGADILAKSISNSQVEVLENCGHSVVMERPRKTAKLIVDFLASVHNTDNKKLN
Procedure, shortened: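 Mouse brain membrane proteome at 1 mg ml^-1 in PBS was preincubated with inhibitor (1 nM-10 μM) for 30 min at 37°C. FP-rhodamine was then added at 2 μM final for 30 min at room temperature, followed by SDS-PAGE and in-gel fluorescence scanning.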

[2] = target: T2, Monoglyceride lipase (Mus musculus) (UniProt O35678); assay: Inhibition of MAGL in C57B1/6J mouse brain membrane after 30 mins by competitive activity-based protein profiling method; type: cell membranes
T2 sequence (whole entry): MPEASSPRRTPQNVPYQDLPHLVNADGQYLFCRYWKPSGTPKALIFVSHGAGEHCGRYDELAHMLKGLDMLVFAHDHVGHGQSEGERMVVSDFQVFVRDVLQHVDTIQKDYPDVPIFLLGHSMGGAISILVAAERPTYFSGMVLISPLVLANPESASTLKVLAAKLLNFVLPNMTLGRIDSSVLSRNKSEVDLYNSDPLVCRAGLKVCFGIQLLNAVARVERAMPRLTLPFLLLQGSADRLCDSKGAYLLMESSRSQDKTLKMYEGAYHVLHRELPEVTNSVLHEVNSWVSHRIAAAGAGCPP
Procedure, shortened: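 Mouse brain membrane proteome (1 mg ml^-1 in PBS) preincubated 30 min at 37°C with inhibitor (1 nM-10 μM). FP-rhodamine then added (2 μM final) for 30 min at room temperature. Reaction quenched in SDS loading buffer, boiled 5 min at 90°C, resolved by SDS-PAGE and read by in-gel fluorescence.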

[3] = target: T3, Monoglyceride lipase (Rattus norvegicus, UniProt Q8R431); assay: Inhibition of MAGL in Wistar rat brain
T3 sequence (Q8R431 whole entry): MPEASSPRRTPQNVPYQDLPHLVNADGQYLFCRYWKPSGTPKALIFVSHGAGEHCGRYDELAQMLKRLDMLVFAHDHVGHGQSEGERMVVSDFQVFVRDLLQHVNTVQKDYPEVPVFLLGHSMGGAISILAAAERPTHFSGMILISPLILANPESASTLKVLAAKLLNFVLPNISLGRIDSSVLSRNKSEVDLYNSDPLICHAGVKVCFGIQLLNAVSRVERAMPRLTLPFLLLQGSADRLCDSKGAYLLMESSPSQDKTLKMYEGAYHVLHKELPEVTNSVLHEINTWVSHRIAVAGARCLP

Row | Structure (SMILES) | inhibition [1] | inhibition [2] | IC50 [3]
1 | O=C(Oc1ccc([N+](=O)[O-])cc1)N1CCN(C(c2ccc(F)cc2)c2ccc(F)cc2)CC1 | Active | Active | –
2 | COc1ccc(C(c2ccc(OC)cc2)N2CCN(C(=O)Oc3ccc([N+](=O)[O-])cc3)CC2)cc1 | Active | Active | –
3 | CN(Cc1cccc(-c2ccncc2)c1)C(=O)Oc1ccc([N+](=O)[O-])cc1 | Active | Active | –
4 | O=C(Nc1cccc(-c2ccccc2)c1)OC1CCCCC1 | – | – | 200 µM
5 | COc1ccc(C(O)(c2ccc(OC)cc2)C2CCN(C(=O)Oc3ccc([N+](=O)[O-])cc3)CC2)cc1 | – | Active | –
